# Compounds with a hit are over-represented: about 2.2% of the library has one in this group of screens.
# NR2E3 ag-1 – NR2E3 (human) agonism; Q9Y5X4; GST-NR2E3/biotin-RetCOR TR-FRET, 1536-well; inhibition of corepressor binding, % at 4.78 µM; 0.12% of 320,000 active; AID 2300;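 active means percent inhibition above the cutoff of mean plus 3 SD of all tested compounds, set per screening campaign, cut at about 20% in these data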;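 further: 0% = DMSO wells and 100% = biotin wells as full block of FRET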
# Target sequence (Q9Y5X4 whole entry, looked up): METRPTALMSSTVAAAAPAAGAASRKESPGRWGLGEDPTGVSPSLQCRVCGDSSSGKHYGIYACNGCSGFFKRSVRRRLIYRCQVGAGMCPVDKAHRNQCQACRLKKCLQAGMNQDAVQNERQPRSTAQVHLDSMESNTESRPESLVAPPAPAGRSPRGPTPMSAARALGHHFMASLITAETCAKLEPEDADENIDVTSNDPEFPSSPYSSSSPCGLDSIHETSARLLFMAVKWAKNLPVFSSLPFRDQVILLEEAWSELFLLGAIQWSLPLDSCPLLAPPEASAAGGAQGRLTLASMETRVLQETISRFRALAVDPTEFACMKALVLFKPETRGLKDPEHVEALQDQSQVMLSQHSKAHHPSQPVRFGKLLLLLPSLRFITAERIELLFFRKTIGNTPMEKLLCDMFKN
#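 Material: NR2E3–RetCOR corepressor complex / Incubation: Compound–protein incubation for 5 h at 4 °C / Dosing: compound at 4.8 µM, single dose / Detection: time-resolved FRET / Benchmarks: high control biotin, low control 0.6% DMSO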
# NR2E3 ag-2 – agonists of human NR2E3 nuclear receptor; Q9Y5X4; CHO-S Gal4-NCOR/VP16-NR2E3 two-hybrid, luciferase; inhibition of corepressor binding, % at 3.98 µM; 0.35% of 360,000 active;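 active means inhibition above the mean of all tested compounds plus 3 SD, cut at about 70% in these data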;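 further: 0% = DMSO with NR2E3 transfected cells and 100% = cells lacking NR2E3 construct; higher means lower luciferase signal from less NR2E3 corepressor binding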
# FGF22 binding – binders of recombinant human FGF22 by thermal shift | activity (Tm shift, normalised), % at 9.99 µM | AID 651658 | SYPRO orange fluorescence; percent of sucrose octasulfate shift, DMSO zero | Q9HCT0 | 1.5% of 340,000 active;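 active means mean Tm shift, scaled 0 neutral to 100 positive control, at about 1.3% or above, every replicate too, limit read from the data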
# Target sequence (Q9HCT0 whole entry, looked up): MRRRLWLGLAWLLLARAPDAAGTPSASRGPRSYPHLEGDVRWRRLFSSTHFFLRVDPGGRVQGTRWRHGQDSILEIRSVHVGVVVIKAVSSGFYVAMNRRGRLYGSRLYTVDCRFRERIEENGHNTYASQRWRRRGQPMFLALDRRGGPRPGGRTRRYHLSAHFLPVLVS
# Jurkat NFkB inh – inhibitors of the PMA/ionomycin-induced NF-kB reporter in Jurkat cells | AID 435003 | 0.53% of 330,000 active | PMA/ionomycin-induced NF-kB luciferase reporter, luminescence | inhibition, % at 4 µM; in the data active means inhibition above about 50%
# miR122 inh – miR-122 inhibition in Huh7 cells | Huh7 miR-122 Renilla luciferase sensor, 48 h; neutral wells = 0, positive control = 100 | activation (reporter increase), % at 12.5 µM | 0.3% of 340,000 active;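 active means mean replicate activation score at least 90 and every replicate individually at or above 90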;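 further: higher luciferase means less miR-122 activity so hits act as miR-122 inhibitors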
# 697 NFkB inh – inhibitors of the PMA/ionomycin-induced NF-kB reporter in 697 B cells; 697 B-cell NF-kB luciferase reporter, 16 h; AID 435022; inhibition, % at 4 µM; 0.33% of 330,000 active; in the data active means inhibition above about 35%
# NR2E3 ag confirm – NR2E3 agonism confirmed in two-hybrid assay. shares compounds with NR2E3 ag-2. CHO-S mammalian two-hybrid NR2E3-NCOR, luciferase luminescence. inhibition, % at 3.98 µM. 51% of 2,300 active. AID 624378;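 active means average inhibition above a cutoff equal to the mean inhibition of all tested compounds plus one SD, cut at about 70% in these data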;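 further: 0% = DMSO in NR2E3 cells and 100% = DMSO in cells lacking NR2E3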
# VP16 counter – reduces GAL4-VP16 reporter signal in NR2E3 counterscreen; shares compounds with NR2E3 ag-2; CHO-S GAL4-VP16 luciferase reporter, luminescence; inhibition, % at 3.98 µM; 29% of 2,300 active;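 active means mean inhibition above a cutoff equal to the average over all tested compounds plus one standard deviation, cut at about 70% in these data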;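 further: luciferase from a UAS reporter driven by GAL4-VP16 transactivation; 0% = DMSO with VP16-transfected cells and 100% = DMSO with cells lacking VP16; higher means less reporter light so more repression of VP16 activity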
# Numbers without * were called inactive; · = no result shown; [ ] = another dose, or the depositor's remark.
SMILES,NR2E3 ag-1,NR2E3 ag-2,FGF22 binding,Jurkat NFkB inh,miR122 inh,697 NFkB inh,NR2E3 ag confirm,VP16 counter
CC(=NNC(=S)Nc1ccc(C)cc1)c1ccccn1,·,71.0*,0.1,·,2.8,·,-23.9,5.0
CCN(Cc1ccccc1)c1ccc(N=Nc2nn(C)c(C)c2[N+](=O)[O-])cc1,-2.5,-19.9,-0.4,-13.5,-4.0,-65.7,·,·
Cc1cc2nc(C)n(CCCNC(=O)Nc3cccc4ccccc34)c2cc1C,0.0,62.4,·,-4.2,·,-24.6,76.1*,67.4
CCc1ccc(OC)c(S(=O)(=O)Nc2ccc(Cc3ccncc3)cc2)c1,-1.4,98.7*,42.5,13.1,76.9,-24.5,85.9*,73.8*
C[C@@H]1CN([C@@H](C)CO)C(=O)c2cc(/C=C/c3ccccc3)cnc2O[C@H]1CN(C)C(=O)NC1CCCCC1,·,·,-0.2,·,-8.1[16.7 µM],·,·,·
CN(c1ccccc1)S(=O)(=O)c1cccc(NC(=O)c2ccncc2)c1,-2.9,53.5,0.2,17.2,·,-37.1,37.6,45.1
c1ccc2c(c1)oc1c(NCCN3CCOCC3)ncnc12,3.2,0.0,·,-6.3,-6.7,9.8,·,·
C[C@@H]1CN([C@H](C)CO)C(=O)c2cc(NC(=O)CCCCCC(=O)Nc3ccccc3N)ccc2O[C@@H]1CN(C)C(=O)Nc1ccc2c(c1)OCO2,·,·,-0.1,·,-3.4[16.7 µM],·,·,·
Cc1ccc(NS(=O)(=O)c2ccc(C(=O)N3CCN(c4ccccn4)CC3)cc2)cc1,2.2,67.8,·,1.4,-9.8,-11.7,67.7,53.7
CN1C(=O)c2cc(NC(=O)C3CCOCC3)ccc2OC[C@H]2O[C@H](CC(=O)O)CC[C@H]21,·,·,0.0,·,0.0[16.7 µM],·,·,·
Cn1c(=O)c(C#N)c(-c2ccc(F)cc2)c2cc(C(=O)c3cc(Cl)cc(Cl)c3O)cnc21,-1.4,93.8*,0.3,0.8,-12.3,4.8,100.3*,94.2*
Cc1cc(/C=c2/sc3nc4ccccc4n3c2=O)c(C)n1-c1ccccn1,0.2,79.9*,·,1.3,-2.2,-74.7,84.4*,74.8*
CNC1=C(N(C(C)=O)c2ccc(Br)cc2)C(=O)c2ccccc2C1=O,2.7,-8.8,·,·,·,·,·,·
CCc1ccc(-c2nc(CSCC(=O)N3CCN(c4ncccn4)CC3)c(C)o2)cc1,0.6,65.6,0.0,5.8,2.1,1.7,71.0*,63.1
Cc1noc(C)c1NC(=O)N(C)C[C@H]1Oc2ccc(NC(=O)Nc3ccccc3)cc2C(=O)N([C@@H](C)CO)C[C@@H]1C,·,·,0.1,·,-0.4[16.7 µM],·,·,·
Cc1ccc(-c2csc(N3CCC(C(N)=O)CC3)n2)cc1,3.3,-115.2,-0.1,-29.7,·,-112.2,·,·
CSc1ccc(S(=O)(=O)Nc2ccc3c(c2)OCCO3)cc1,1.7,37.7,0.5,17.6,73.1,-8.8,·,·
COCC(=O)N(C)C[C@@H]1Oc2cc(C#CCN(C)C)ccc2S(=O)(=O)N([C@@H](C)CO)C[C@@H]1C,·,·,-0.1,·,-1.5[16.7 µM],·,·,·
O=S(=O)(NCc1cccs1)c1ccc(Br)cc1,3.9,-31.2,0.0,3.5,·,10.7,·,·
CCC1CCCCN1C(=O)c1cc(COc2ccc(-n3cncn3)cc2)on1 (centres undefined),0.6,60.3,39.7,5.8,·,1.0,47.0,60.3
CCCNC(=O)N1[C@H](C#N)[C@@H](c2ccc(C3=CCCCC3)cc2)[C@@H]1CO,·,·,-0.1,·,·,·,·,·
Cc1ccc(C)c(NC(=S)NCC(c2ccccc2)N(C)C)c1 (centres undefined),-2.0,58.4,-0.1,-4.5,-2.2,-3.8,-14.0,-0.8
COc1ccccc1CC(=O)N1CCN(c2ccccc2)CC1,7.4,-14.2,-0.4,1.6,-0.5,9.5,·,·
Cc1ccc(S(=O)(=O)Nc2ccc(-c3cn4ccc(C)cc4n3)cc2)cc1,1.9,2.8,-0.1,-6.9,38.1,-15.4,·,·
O=C(NCc1cccnc1)c1ccc(-c2ccc(F)c(F)c2)c2ccoc12,·,76.3*,-0.1,·,-4.3,·,95.7*,75.9*
SMILES,NR2E3 ag-1,NR2E3 ag-2,FGF22 binding,Jurkat NFkB inh,miR122 inh,697 NFkB inh,NR2E3 ag confirm,VP16 counter
O=C(C[C@H]1C[C@@H]2c3cc(NC(=O)C4CCC4)ccc3O[C@@H]2[C@H](CO)O1)NCc1cccnc1,·,·,-0.1,·,5.5[16.7 µM],·,·,·
c1ccc(CNc2nc(NCCc3ccncc3)c3sccc3n2)cc1,·,81.2*,-0.1,·,-13.5,·,51.7,55.1
Nc1ccc(Br)cc1-c1nc2ccccc2[nH]c1=O,0.8,62.0,0.3,-21.1,·,-14.4,91.1*,76.8*
Cc1nnsc1C(=O)NC1CCCc2c1cnn2-c1ccccc1F (centres undefined),4.0,82.8*,0.0,9.5,-2.3,-20.2,86.0*,69.1
O=C(C[C@@H]1CC[C@@H]2[C@H](COC[C@H](O)CN2C(=O)c2ccncc2)O1)NCc1ccc(-c2ccccc2)cc1,·,·,·,·,0.6[16.7 µM],·,·,·
Cc1cc(C)cc(-n2ncc3c2CCCC3NC(=O)C2(C(N)=O)CC2)c1 (centres undefined),-0.9,11.8,-0.1,17.3,3.3,-40.4,·,·
COc1ccc(C2=Nn3c(nnc3-c3ccccc3)SC2)cc1OC,-5.0,-1.2,·,17.8,-3.9,-4.9,·,·
Cc1ccc(NC(=S)/C(C#N)=C2/Nc3ccccc3S2)cc1,·,93.0*,0.2,·,6.1,·,99.4*,54.1
C[C@@H]1CN([C@H](C)CO)C(=O)c2cc(NS(=O)(=O)c3cccs3)ccc2O[C@H]1CN(C)C(=O)Nc1cccc2ccccc12,·,·,0.0,·,4.2[16.7 µM],·,·,·
C[C@@H]1CN([C@H](C)CO)C(=O)Cc2cc(NS(C)(=O)=O)ccc2O[C@H]1CN(C)C(=O)Nc1ccc2c(c1)OCO2,·,·,-0.3,·,10.3[16.7 µM],·,·,·
CSc1ccc(S(=O)(=O)Nc2ccc(N3CCOCC3)c(Cl)c2)cc1,-2.4,68.8,0.0,22.2,·,-35.7,45.4,62.5
CCOC(=O)c1cnc(-n2nc(C)cc2C)nc1NCCc1ccccc1,2.7,85.7*,·,-5.9,-11.2,-27.4,11.9,-6.9
CCOC(CN=c1nc(N(C)C)ss1)OCC,·,89.1*,-0.4,·,2.2,·,17.4,2.8
CCN(CC)c1ccc(/C=c2\sc3nc4ccccc4n3c2=O)c(O)c1,·,58.4,0.1,13.6,4.4,-14.8,78.9*,60.3

# Screening results deposited in PubChem BioAssay by several laboratories.
